{
  "source": "ChEMBL document CHEMBL3351639",
  "about": "“Fluorinated analogues of marsanidine, a highly α2-AR/imidazoline I1 binding site-selective hypotensive agent. Synthesis and biological activities” (Eur J Med Chem, 2014)",
  "key": {"Nischarin": {"molecular_target": "Nischarin (Rattus norvegicus, UniProt Q4G017)", "sequence (Q4G017 whole entry)": "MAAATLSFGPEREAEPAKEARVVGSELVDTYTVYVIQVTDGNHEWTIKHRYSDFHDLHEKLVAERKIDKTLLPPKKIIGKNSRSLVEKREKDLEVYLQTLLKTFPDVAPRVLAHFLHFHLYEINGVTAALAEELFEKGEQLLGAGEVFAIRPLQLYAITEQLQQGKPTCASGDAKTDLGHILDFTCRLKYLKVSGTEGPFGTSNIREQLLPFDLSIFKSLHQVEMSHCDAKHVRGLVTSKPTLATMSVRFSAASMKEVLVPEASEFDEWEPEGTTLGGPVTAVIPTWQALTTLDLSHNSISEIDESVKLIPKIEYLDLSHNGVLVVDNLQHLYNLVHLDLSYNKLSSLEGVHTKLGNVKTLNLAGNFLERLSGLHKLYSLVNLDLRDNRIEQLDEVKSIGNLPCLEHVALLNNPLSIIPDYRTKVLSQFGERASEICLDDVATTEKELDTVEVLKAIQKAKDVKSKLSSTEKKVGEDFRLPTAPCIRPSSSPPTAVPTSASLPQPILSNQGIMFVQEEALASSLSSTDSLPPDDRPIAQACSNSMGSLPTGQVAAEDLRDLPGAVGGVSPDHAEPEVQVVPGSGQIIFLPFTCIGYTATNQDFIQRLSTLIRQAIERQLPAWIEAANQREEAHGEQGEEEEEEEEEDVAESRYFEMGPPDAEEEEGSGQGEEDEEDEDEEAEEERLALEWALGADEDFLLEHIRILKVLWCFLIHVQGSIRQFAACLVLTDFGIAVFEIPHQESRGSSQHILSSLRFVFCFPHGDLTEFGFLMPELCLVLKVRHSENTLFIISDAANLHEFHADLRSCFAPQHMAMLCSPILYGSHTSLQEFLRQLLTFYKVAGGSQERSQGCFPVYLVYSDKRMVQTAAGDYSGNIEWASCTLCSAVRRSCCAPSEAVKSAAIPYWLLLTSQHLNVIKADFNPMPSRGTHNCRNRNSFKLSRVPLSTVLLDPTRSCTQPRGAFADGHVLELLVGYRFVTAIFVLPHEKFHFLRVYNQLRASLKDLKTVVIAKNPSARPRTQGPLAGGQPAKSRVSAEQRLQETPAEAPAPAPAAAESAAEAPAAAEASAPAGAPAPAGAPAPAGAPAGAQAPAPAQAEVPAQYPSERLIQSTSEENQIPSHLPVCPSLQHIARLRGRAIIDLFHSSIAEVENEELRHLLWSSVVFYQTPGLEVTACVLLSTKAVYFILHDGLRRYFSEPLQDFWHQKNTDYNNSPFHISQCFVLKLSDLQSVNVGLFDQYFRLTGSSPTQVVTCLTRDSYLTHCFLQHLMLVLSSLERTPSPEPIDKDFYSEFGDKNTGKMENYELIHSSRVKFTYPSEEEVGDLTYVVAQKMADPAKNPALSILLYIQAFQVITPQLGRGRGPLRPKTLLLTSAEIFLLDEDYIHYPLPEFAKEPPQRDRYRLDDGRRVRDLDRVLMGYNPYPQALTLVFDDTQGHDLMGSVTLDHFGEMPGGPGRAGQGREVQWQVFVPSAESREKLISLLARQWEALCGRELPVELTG", "assay": "Displacement of […] from imidazoline I1 receptor in Sprague-Dawley rat kidney membranes after 45 mins by liquid scintillation counting", "type": "cell membranes, Membrane"}, "Rattus norvegicus [1]": {"tested_on": "Rattus norvegicus", "assay": "Hypertensive activity in anesthetized Wistar rat assessed as time required for maximal increase in mean arterial blood pressure at 0.1 mg/kg, iv measured during 60 mins post dose", "type": "organism-based", "parameters": "dose 0.1 mg/kg, route intravenous", "details": "in vivo, 1 h", "summary_of_the_method": "(§1)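 Male Wistar rats (200–290 g) anaesthetized with thiopental 70 mg/kg i.p., maintained at 30 µg/kg/min; body temperature 36–37 °C. Carotid catheter recorded MAP and HR; jugular catheter for infusion. After 40 min of saline/thiopental infusion (1.2 ml/h), 0.1 mg/kg given as i.v. bolus (time 0). Signals sampled at 100 Hz. Maximal change from time 0 over 60 min, and its time, recorded. Saline vehicle control; n = 4–5.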"}, "[2]": {"assay": "Displacement of […] from imidazoline I2 receptor in Sprague-Dawley rat kidney membranes after 45 mins by liquid scintillation counting", "type": "cell membranes, Membrane"}, "Rattus norvegicus [3]": {"tested_on": "Rattus norvegicus", "assay": "Cardiovascular activity in anesthetized Wistar rat assessed as time required for maximal reduction in heart rate at 0.1 mg/kg, iv measured during 60 mins post dose", "type": "functional", "summary_of_the_method": "as §1"}, "Rattus norvegicus [4]": {"tested_on": "Rattus norvegicus", "assay": "Cardiovascular activity in anesthetized Wistar rat assessed as maximal reduction in heart rate at 0.1 mg/kg, iv measured during 60 mins post dose", "type": "functional", "summary_of_the_method": "as §1"}, "[5]": {"molecular_target": "T1, Adrenergic receptor alpha-1 (Rattus norvegicus, UniProt P15823+P23944+P43140)", "T1 sequence (P15823 whole entry)": "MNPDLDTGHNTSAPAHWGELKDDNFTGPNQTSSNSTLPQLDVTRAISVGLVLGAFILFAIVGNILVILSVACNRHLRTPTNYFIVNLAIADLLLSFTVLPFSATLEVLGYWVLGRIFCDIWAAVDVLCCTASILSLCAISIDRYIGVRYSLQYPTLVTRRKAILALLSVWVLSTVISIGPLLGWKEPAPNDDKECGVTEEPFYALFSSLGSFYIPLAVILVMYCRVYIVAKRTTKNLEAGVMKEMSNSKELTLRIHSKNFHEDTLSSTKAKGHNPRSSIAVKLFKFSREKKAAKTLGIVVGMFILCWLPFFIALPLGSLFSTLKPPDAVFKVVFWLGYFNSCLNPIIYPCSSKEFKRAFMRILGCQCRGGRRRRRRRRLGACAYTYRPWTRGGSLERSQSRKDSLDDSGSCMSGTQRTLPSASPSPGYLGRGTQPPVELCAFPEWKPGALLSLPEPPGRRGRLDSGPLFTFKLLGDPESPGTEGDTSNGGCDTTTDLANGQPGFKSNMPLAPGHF", "T1 sequence (P23944 whole entry)": "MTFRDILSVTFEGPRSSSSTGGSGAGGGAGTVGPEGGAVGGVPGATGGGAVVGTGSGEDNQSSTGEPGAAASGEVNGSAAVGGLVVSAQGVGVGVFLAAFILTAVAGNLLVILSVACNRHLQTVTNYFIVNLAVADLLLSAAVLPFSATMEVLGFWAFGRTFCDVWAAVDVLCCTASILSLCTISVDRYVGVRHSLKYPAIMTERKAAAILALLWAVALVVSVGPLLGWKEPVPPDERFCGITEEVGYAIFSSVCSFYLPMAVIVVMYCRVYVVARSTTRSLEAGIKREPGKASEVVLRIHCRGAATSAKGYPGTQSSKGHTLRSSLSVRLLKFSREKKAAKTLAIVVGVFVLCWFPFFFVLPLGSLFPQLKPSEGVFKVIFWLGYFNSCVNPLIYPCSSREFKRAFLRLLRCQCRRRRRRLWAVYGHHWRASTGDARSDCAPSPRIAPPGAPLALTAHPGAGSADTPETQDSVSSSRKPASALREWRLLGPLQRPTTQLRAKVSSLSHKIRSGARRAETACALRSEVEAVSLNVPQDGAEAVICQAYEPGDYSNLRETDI", "T1 sequence (P43140 whole entry)": "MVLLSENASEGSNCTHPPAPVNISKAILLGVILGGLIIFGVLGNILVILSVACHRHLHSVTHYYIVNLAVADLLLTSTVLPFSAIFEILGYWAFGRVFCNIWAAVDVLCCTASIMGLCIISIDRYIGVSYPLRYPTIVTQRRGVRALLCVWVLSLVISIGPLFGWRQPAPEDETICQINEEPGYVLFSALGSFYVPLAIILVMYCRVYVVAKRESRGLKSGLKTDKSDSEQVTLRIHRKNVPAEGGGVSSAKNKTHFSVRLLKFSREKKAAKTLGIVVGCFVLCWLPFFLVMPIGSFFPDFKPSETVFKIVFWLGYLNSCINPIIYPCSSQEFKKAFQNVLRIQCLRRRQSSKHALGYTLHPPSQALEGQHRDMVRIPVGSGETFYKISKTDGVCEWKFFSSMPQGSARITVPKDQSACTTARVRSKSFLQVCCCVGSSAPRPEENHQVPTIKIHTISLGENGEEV", "assay": "Displacement of [3H]prazosin from alpha1-adrenoceptor in Sprague-Dawley rat brain membranes after 45 mins by liquid scintillation counting", "type": "cell membranes, Membrane", "summary_of_the_method": "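Crude P2 membranes from brains of male Sprague-Dawley rats (250–280 g), 0.2–0.3 mg protein. Radioligand 1 nM [3H]RX821002 (α2) or [3H]prazosin (α1); 11 concentrations of compound, 0.1 nM–100 µM. Non-specific binding: 10 µM rauwolscine (α2) or 10 µM phenylephrine (α1). Triplicate incubation, RT, 45 min. PEI-soaked glass-fibre filtration, then scintillation counting. Ki by Cheng-Prusoff; 3–4 experiments, or one for low-affinity compounds.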"}, "Rattus norvegicus [6]": {"tested_on": "Rattus norvegicus", "assay": "Hypertensive activity in anesthetized Wistar rat assessed as maximal increase in mean arterial blood pressure at 0.1 mg/kg, iv measured during 60 mins post dose", "type": "organism-based", "parameters": "dose 0.1 mg/kg, route intravenous", "details": "in vivo, 1 h", "summary_of_the_method": "as §1"}},
  "data": [
    {"smiles": "Fc1cccc2cnn(N=C3NCCN3)c12", "values": [
      {"measurement": "IC50", "setting": "Nischarin", "result": 7.74, "unit": "µM"},
      {"measurement": "Time", "setting": "Rattus norvegicus [1]", "result": 4, "unit": "min"},
      {"measurement": "Ki", "setting": "[2]", "result": 349, "unit": "µM"},
      {"measurement": "Time", "setting": "Rattus norvegicus [3]", "result": 10, "unit": "min"},
      {"measurement": "Activity", "setting": "Rattus norvegicus [4]", "result": 128, "unit": "bpm"},
      {"measurement": "Ki", "setting": "[5]", "result": 1.625, "unit": "µM"},
      {"measurement": "Activity", "setting": "Rattus norvegicus [6]", "result": 21.1, "unit": "mmHg"}
    ]},
    {"smiles": "Fc1ccc2cnn(N=C3NCCN3)c2c1", "values": [
      {"measurement": "IC50", "setting": "Nischarin", "result": 20.7, "unit": "µM"},
      {"measurement": "Time", "setting": "Rattus norvegicus [1]", "result": 3, "unit": "min"},
      {"measurement": "Ki", "setting": "[2]", "result": 22, "unit": "µM"},
      {"measurement": "Time", "setting": "Rattus norvegicus [3]", "result": 2, "unit": "min"},
      {"measurement": "Activity", "setting": "Rattus norvegicus [4]", "result": 118, "unit": "bpm"},
      {"measurement": "Ki", "setting": "[5]", "result": 0.9183, "unit": "µM"},
      {"measurement": "Activity", "setting": "Rattus norvegicus [6]", "result": 24.8, "unit": "mmHg"}
    ]},
    {"smiles": "Fc1ccc2c(cnn2CC2=NCCN2)c1", "values": [
      {"measurement": "IC50", "setting": "Nischarin", "result": 2.42, "unit": "µM"},
      {"measurement": "Time", "setting": "Rattus norvegicus [1]", "result": 2, "unit": "min"},
      {"measurement": "Ki", "setting": "[2]", "result": 0.0104, "unit": "µM"},
      {"measurement": "Time", "setting": "Rattus norvegicus [3]", "result": 38, "unit": "min"},
      {"measurement": "Activity", "setting": "Rattus norvegicus [4]", "result": 12, "unit": "bpm"},
      {"measurement": "Ki", "setting": "[5]", "result": 0.4763, "unit": "µM"},
      {"measurement": "Activity", "setting": "Rattus norvegicus [6]", "result": 0.8, "unit": "mmHg"}
    ]},
    {"smiles": "Fc1ccc2c(cnn2N=C2NCCN2)c1", "values": [
      {"measurement": "IC50", "setting": "Nischarin", "result": 0.0916, "unit": "µM"},
      {"measurement": "Time", "setting": "Rattus norvegicus [1]", "result": 2, "unit": "min"},
      {"measurement": "Ki", "setting": "[2]", "result": 5.7, "unit": "µM"},
      {"measurement": "Time", "setting": "Rattus norvegicus [3]", "result": 5, "unit": "min"},
      {"measurement": "Activity", "setting": "Rattus norvegicus [4]", "result": 61, "unit": "bpm"},
      {"measurement": "Ki", "setting": "[5]", "result": 2.32, "unit": "µM"},
      {"measurement": "Activity", "setting": "Rattus norvegicus [6]", "result": 14.6, "unit": "mmHg"}
    ]},
    {"smiles": "Fc1ccc2cnn(CC3=NCCN3)c2c1", "values": [
      {"measurement": "IC50", "setting": "Nischarin", "result": 33.5, "unit": "µM"},
      {"measurement": "Time", "setting": "Rattus norvegicus [1]", "result": 4, "unit": "min"},
      {"measurement": "Ki", "setting": "[2]", "result": 0.00819, "unit": "µM"},
      {"measurement": "Time", "setting": "Rattus norvegicus [3]", "result": 5, "unit": "min"},
      {"measurement": "Activity", "setting": "Rattus norvegicus [4]", "result": 52, "unit": "bpm"},
      {"measurement": "Ki", "setting": "[5]", "result": 0.5183, "unit": "µM"},
      {"measurement": "Activity", "setting": "Rattus norvegicus [6]", "result": 23.6, "unit": "mmHg"}
    ]}
  ]
}
